Experimental data: publication PMC7269016 (The Journal of investigative dermatology, 2018)
“Also recorded” adds a separate entry of the source.

Key:
p38γ = biological target: T1, p38γ (Homo sapiens, UniProt P53778); experiment: ADP-Glo in vitro kinase assay; type: biochemical; conditions: for inhibition of p38γ kinase activity (in words): cell-free ADP-Glo, 1 μmol/L and 10 μmol/L, Figure 5c
T1 sequence (P53778 1-367): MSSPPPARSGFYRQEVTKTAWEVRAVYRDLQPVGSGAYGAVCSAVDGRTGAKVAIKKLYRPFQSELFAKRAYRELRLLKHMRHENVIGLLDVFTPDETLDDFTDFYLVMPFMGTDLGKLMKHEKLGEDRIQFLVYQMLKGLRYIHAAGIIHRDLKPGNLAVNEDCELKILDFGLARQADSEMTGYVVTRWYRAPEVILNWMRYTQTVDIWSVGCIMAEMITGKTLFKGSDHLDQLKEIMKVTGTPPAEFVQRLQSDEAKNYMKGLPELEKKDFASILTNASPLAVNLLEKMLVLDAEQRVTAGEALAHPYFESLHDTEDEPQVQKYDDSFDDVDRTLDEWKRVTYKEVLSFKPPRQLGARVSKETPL

Hut78 cells = type: cell-based, human; conditions: for reduction of Hut78 cell viability (in words): Figure 5a
CTCL cells = experiment: Cell killing of CTCL cells; type: cell-based; conditions: Homo sapiens, read-out: IC50 for cell killing on the CTCL cells
Procedure, shortened: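 Hut78, HH and H9 CTCL cell lines were exposed to varying concentrations of test compound for 72 hours. Viability was read by CellTiterGlo and normalized to DMSO control. IC50 was derived from dose-response data. There were three independent experiments, each averaged from triplicates.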

IC50 (p38γ) [µM] | SMILES | inhibition of p38γ kinase activity (in words) (p38γ) | influence on viability of Hut78 cells (in words) (Hut78 cells; up to approximately 10 μmol/L, 72 hours) | reduction of Hut78 cell viability (in words) (Hut78 cells) | IC50 (CTCL cells) [µM]
 | Cc1nc(NC(=O)N2CCC[C@H]2C(N)=O)sc1-c1csc(C(C)(C)C)n1 [A66] | no inhibitory kinase activities against p38γ; also recorded: does not inhibit in vitro activity of p38γ | no influence on the viability of Hut78 cells; also recorded: does not affect cell viability |  | 
 | Cn1c(=O)n(-c2ccc(C(C)(C)C#N)cc2)c2c3cc(-c4cnc5ccccc5c4)ccc3ncc21 [BEZ235] | no inhibitory kinase activities against p38γ |  | only modest reduction of cell viability | 
 | CS(=O)(=O)N1CCN(Cc2cc3nc(-c4cccc5[nH]ncc45)nc(N4CCOCC4)c3s2)CC1 [GDC0941] | no inhibitory kinase activities against p38γ |  | only modest reduction of cell viability | 
> 125 | Cc1ccc(=O)n(-c2ccccc2)c1 [pirfenidone] |  |  |  | > 125
